From ChEMBL document CHEMBL1153726, “Synthesis and anticancer activity of sclerophytin-inspired hydroisobenzofurans” (Bioorg Med Chem Lett, 2009)

How the values were obtained:
Assay type in all cases: functional
BT-549 [1] = test: Growth inhibition of human BT549 cells at 1 nM after 96 hrs by MTT assay; parameters: scale not given: the % may be the effect or the level left
RXF 393 [2] = test: Growth inhibition of human RXF393 cells at 1 nM after 96 hrs by MTT assay; parameters: scale not given: the % may be the effect or the level left
786-0 [3] = test: Growth inhibition of human 786-0 cells at 1 nM after 96 hrs by MTT assay; parameters: scale not given: the % may be the effect or the level left
UACC-257 = test: Growth inhibition of human UACC257 cells at 1 nM after 96 hrs by MTT assay; parameters: scale not given: the % may be the effect or the level left
SNB-19 [4] = test: Growth inhibition of human SNB19 cells at 1 nM after 96 hrs by MTT assay; parameters: scale not given: the % may be the effect or the level left
COLO 205 = test: Growth inhibition of human COLO205 cells at 1 nM after 96 hrs by MTT assay; parameters: scale not given: the % may be the effect or the level left
SR [5] = test: Growth inhibition of human SR cells at 1 nM after 96 hrs by MTT assay; parameters: scale not given: the % may be the effect or the level left
T47D [6] = test: Growth inhibition of human T47D cells at 10 uM after 96 hrs by MTT assay; parameters: scale not given: the % may be the effect or the level left
TK-10 [7] = test: Growth inhibition of human TK10 cells at 10 uM after 96 hrs by MTT assay; parameters: scale not given: the % may be the effect or the level left
RXF 393 [8] = test: Growth inhibition of human RXF393 cells at 10 uM after 96 hrs by MTT assay; parameters: scale not given: the % may be the effect or the level left
SNB-19 [9] = test: Growth inhibition of human SNB19 cells at 10 uM after 96 hrs by MTT assay; parameters: scale not given: the % may be the effect or the level left
SF-295 = test: Growth inhibition of human SF295 cells at 10 uM after 96 hrs by MTT assay; parameters: scale not given: the % may be the effect or the level left
SW-620 = test: Growth inhibition of human SW620 cells at 10 uM after 96 hrs by MTT assay; parameters: scale not given: the % may be the effect or the level left
HT-29 [10] = test: Growth inhibition of human HT-29 cells at 10 uM after 96 hrs by MTT assay; parameters: scale not given: the % may be the effect or the level left
NCI-H322M = test: Growth inhibition of human NCI-H322M cells at 10 uM after 96 hrs by MTT assay; parameters: scale not given: the % may be the effect or the level left
HT-29 [11] = test: Growth inhibition of human HT-29 cells after 96 hrs by MTT assay; conditions: HT-29, 96 h
Summary of the method: (§1)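 Run in the NCI 60 human tumour cell line panel as a five-dose assay. GI50 and LC50 were reported for each cell line.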

OVCAR-4 [12] = test: Growth inhibition of human OVCAR4 cells after 96 hrs by MTT assay; conditions: OVCAR-4, 96 h
Summary of the method: (§2)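 Tested in the NCI 60-cell-line panel in five-dose format; GI50 and LC50 values reported for each cell line.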

MCF7 = test: Growth inhibition of human MCF7 cells after 96 hrs by MTT assay; conditions: MCF7, 96 h; summary of the method: as §1
BT-549 [13] = test: Growth inhibition of human BT549 cells after 96 hrs by MTT assay; conditions: BT-549, 96 h
T47D [14] = test: Growth inhibition of human T47D cells after 96 hrs by MTT assay; summary of the method: as §2
HCC 2998 = test: Growth inhibition of human HCC2998 cells after 96 hrs by MTT assay; conditions: HCC 2998, 96 h; summary of the method: as §1
SR [15] = test: Growth inhibition of human SR cells after 96 hrs by MTT assay; summary of the method: as §2
HL-60(TB) = test: Growth inhibition of human HL-60(TB) cells after 96 hrs by MTT assay; conditions: HL-60, 96 h
MDA-MB-468 = test: Growth inhibition of human MDA-MB-468 cells at 1 uM after 96 hrs by MTT assay; parameters: scale not given: the % may be the effect or the level left
786-0 [16] = test: Growth inhibition of human 786-0 cells at 1 uM after 96 hrs by MTT assay; parameters: scale not given: the % may be the effect or the level left
OVCAR-4 [17] = test: Growth inhibition of human OVCAR4 cells at 1 uM after 96 hrs by MTT assay; parameters: scale not given: the % may be the effect or the level left
BT-549 [18] = test: Growth inhibition of human BT549 cells at 100 nM after 96 hrs by MTT assay; parameters: scale not given: the % may be the effect or the level left
786-0 [19] = test: Growth inhibition of human 786-0 cells at 100 nM after 96 hrs by MTT assay; parameters: scale not given: the % may be the effect or the level left
NCI/ADR-RES = test: Growth inhibition of human NCI/ADR-RES cells at 100 nM after 96 hrs by MTT assay; parameters: scale not given: the % may be the effect or the level left
U-251 = test: Growth inhibition of human U251 cells at 100 nM after 96 hrs by MTT assay; parameters: scale not given: the % may be the effect or the level left
SR [20] = test: Growth inhibition of human SR cells at 100 nM after 96 hrs by MTT assay; parameters: scale not given: the % may be the effect or the level left
T47D [21] = test: Growth inhibition of human T47D cells at 10 nM after 96 hrs by MTT assay; parameters: scale not given: the % may be the effect or the level left
UO-31 = test: Growth inhibition of human UO31 cells at 10 nM after 96 hrs by MTT assay; parameters: scale not given: the % may be the effect or the level left
TK-10 [22] = test: Growth inhibition of human TK10 cells at 10 nM after 96 hrs by MTT assay; parameters: scale not given: the % may be the effect or the level left
IGROV-1 = test: Growth inhibition of human IGROV1 cells at 10 nM after 96 hrs by MTT assay; parameters: scale not given: the % may be the effect or the level left
NCI-H522 = test: Growth inhibition of human NCI-H522 cells at 10 nM after 96 hrs by MTT assay; parameters: scale not given: the % may be the effect or the level left
NCI-H23 = test: Growth inhibition of human NCI-H23 cells at 10 nM after 96 hrs by MTT assay; parameters: scale not given: the % may be the effect or the level left
LOX IMVI = test: Growth inhibition of human LOXIMVI cells at 1 uM after 96 hrs by MTT assay; parameters: scale not given: the % may be the effect or the level left
HCT-15 = test: Growth inhibition of human HCT15 cells at 1 uM after 96 hrs by MTT assay; parameters: scale not given: the % may be the effect or the level left
[23] = read-out: Log10GI50 (converted)
[24] = read-out: Log10LC50 (converted)
[25] = read-out: LC50 (the source's name)

Structure (SMILES): C=C(C)[C@H]1CC=C(C)C2=CO[C@@H](c3ccccc3F)[C@@H]21
- Activity (BT-549 [1]): 97%
- Activity (RXF 393 [2]): 94%
- Activity (786-0 [3]): 99%
- Activity (UACC-257): 91%
- Activity (SNB-19 [4]): 94%
- Activity (COLO 205): 101%
- Activity (SR [5]): 83%
- Activity (T47D [6]): 56.11%
- Activity (TK-10 [7]): 113.66%
- Activity (RXF 393 [8]): 98.38%
- Activity (SNB-19 [9]): 82.9%
- Activity (SF-295): 85.19%
- Activity (SW-620): 101.12%
- Activity (HT-29 [10]): 89.53%
- Activity (NCI-H322M): 120.7%
- GI50 (HT-29 [11]; read-out: GI50): 3.41 µM
- LC50 (50% lethal concentration) (HT-29 [11]; read-out: LC50): 43.2 µM
- GI50 (HT-29 [11]; [23]): 3.39 µM
- LC50 (50% lethal concentration) (HT-29 [11]; [24]): 43.7 µM
- TGI (HT-29 [11]; read-out: Log10TGI (converted)): 15.5 µM
- TGI (HT-29 [11]; read-out: TGI): 15.6 µM
- GI50 (OVCAR-4 [12]; read-out: GI50): 4.1 µM
- CC50 (OVCAR-4 [12]; [25]): 86.6 µM
- GI50 (OVCAR-4 [12]; [23]): 4.07 µM
- CC50 (OVCAR-4 [12]; [24]): 87.1 µM
- TGI (OVCAR-4 [12]; read-out: Log10TGI (converted)): 24 µM
- TGI (OVCAR-4 [12]; read-out: TGI): 23.7 µM
- GI50 (MCF7; read-out: GI50): 3.77 µM
- CC50 (MCF7; [25]): 63.9 µM
- GI50 (MCF7; [23]): 3.8 µM
- CC50 (MCF7; [24]): 64.6 µM
- TGI (MCF7; read-out: Log10TGI (converted)): 18.6 µM
- TGI (MCF7; read-out: TGI): 18.8 µM
- GI50 (BT-549 [13]; read-out: GI50): 1720 nM
- CC50 (BT-549 [13]; [25]): 34 µM
- GI50 (BT-549 [13]; [23]): 1700 nM
- CC50 (BT-549 [13]; [24]): 33.9 µM
- TGI (BT-549 [13]; read-out: Log10TGI (converted)): 8.32 µM
- TGI (BT-549 [13]; read-out: TGI): 8.37 µM
- GI50 (T47D [14]; read-out: GI50): 2240 nM
- CC50 (T47D [14]; [25]): > 100 µM
- GI50 (T47D [14]; [23]): 2240 nM
- CC50 (T47D [14]; [24]): > 100 µM
- TGI (T47D [14]; read-out: Log10TGI (converted)): 11 µM
- TGI (T47D [14]; read-out: TGI): 11.1 µM
- GI50 (HCC 2998; read-out: GI50): 6.4 µM
- CC50 (HCC 2998; [25]): 45.3 µM
- GI50 (HCC 2998; [23]): 6.46 µM
- CC50 (HCC 2998; [24]): 45.7 µM
- TGI (HCC 2998; read-out: Log10TGI (converted)): 19.5 µM
- TGI (HCC 2998; read-out: TGI): 19.3 µM
- GI50 (SR [15]; read-out: GI50): 798 nM
- CC50 (SR [15]; [25]): 23.9 µM
- GI50 (SR [15]; [23]): 794 nM
- CC50 (SR [15]; [24]): 24 µM
- TGI (SR [15]; read-out: Log10TGI (converted)): 3.72 µM
- TGI (SR [15]; read-out: TGI): 3.67 µM
- GI50 (HL-60(TB); read-out: GI50): 2080 nM
- CC50 (HL-60(TB); [25]): 35.5 µM
- GI50 (HL-60(TB); [23]): 2090 nM
- CC50 (HL-60(TB); [24]): 35.5 µM
- TGI (HL-60(TB); read-out: Log10TGI (converted)): 5.01 µM
- TGI (HL-60(TB); read-out: TGI): 4.97 µM
- Activity (MDA-MB-468): 11%
- Activity (786-0 [16]): 48%
- Activity (OVCAR-4 [17]): 33%
- Activity (BT-549 [18]): 67%
- Activity (786-0 [19]): 89%
- Activity (NCI/ADR-RES): 82%
- Activity (U-251): 80%
- Activity (SR [20]): 47%
- Activity (T47D [21]): 89%
- Activity (UO-31): 83%
- Activity (TK-10 [22]): 84%
- Activity (IGROV-1): 85%
- Activity (NCI-H522): 77%
- Activity (NCI-H23): 92%
- Activity (LOX IMVI): 33%
- Activity (HCT-15): 31%
